Experiments:
[1] = test system: PC12 cells; assay: Oxygen glucose deprivation; format: cell-based; conditions: PC12-OGD primary assay, 1, 10, 25 μM
Method in brief: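 PC12 cells (passage 12–14, undifferentiated) were plated overnight in serum-containing DMEM/F12. They were deprived of glucose and oxygen for 1.5 h (glucose-free HBSS, argon, 37 °C). The medium was then replaced with growth medium containing test compound (1, 10, 25 µM) or DMSO for 24 h. MTT (0.5 mg/mL) was added for 4 h and dissolved in DMSO, with absorbance read at 540 nm. Viability is % change versus vehicle control; mean ± SEM, n = 3, triplicate experiments; ANOVA with Dunnett's test.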

[2] = test system: PC12 cells; assay: OGD neuroprotection concentration response, PrestoBlue; format: cell-based; conditions: 50 μM, OGD-exposed PC12 cells
Method in brief: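 Undifferentiated PC12 cells (passage 12–14) were plated overnight in DMEM/F12 with 5% FBS and 5% HS. They were given 1.5 h OGD in glucose-free HBSS under argon at 37 °C. Fresh growth medium with test compound (0.1, 1, 5, 10, 25, 50 µM) or DMSO followed, for 24 h at 37 °C. PrestoBlue (10%) was added for 30 min, and fluorescence was read at 560/590 nm. Results are % change versus vehicle control; non-OGD plates were included.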

[3] = test system: sGC signaling; assay: PC12-OGD assay with co-incubation of the sGC inhibitor ODQ, MTT readout; format: cell-based; conditions: ODQ 10 μM
Method in brief: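 This was the PC12 OGD protocol (90 min glucose-free HBSS under argon at 37 °C, then 24 h in growth medium with test compound), with ODQ (10 µM) co-incubated. Viability was read by MTT (0.5 mg/mL, 4 h, DMSO-solubilised, 540 nm) relative to vehicle control. Mean ± SEM, n = 3, duplicate experiments; one-way ANOVA with Dunnett's test.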

[4] = test system: GABAA, serotonin receptors, dopamine receptors, and muscarinic and nicotinic acetylcholine receptors; assay: Psychoactive Drug Screening Program radioligand binding panel; conditions: PDSP, Supplementary Table 2
[5] = target: hERG (Homo sapiens, UniProt Q12809); assay: Psychoactive Drug Screening Program hERG binding; conditions: PDSP
Sequence of hERG (Q12809 whole entry): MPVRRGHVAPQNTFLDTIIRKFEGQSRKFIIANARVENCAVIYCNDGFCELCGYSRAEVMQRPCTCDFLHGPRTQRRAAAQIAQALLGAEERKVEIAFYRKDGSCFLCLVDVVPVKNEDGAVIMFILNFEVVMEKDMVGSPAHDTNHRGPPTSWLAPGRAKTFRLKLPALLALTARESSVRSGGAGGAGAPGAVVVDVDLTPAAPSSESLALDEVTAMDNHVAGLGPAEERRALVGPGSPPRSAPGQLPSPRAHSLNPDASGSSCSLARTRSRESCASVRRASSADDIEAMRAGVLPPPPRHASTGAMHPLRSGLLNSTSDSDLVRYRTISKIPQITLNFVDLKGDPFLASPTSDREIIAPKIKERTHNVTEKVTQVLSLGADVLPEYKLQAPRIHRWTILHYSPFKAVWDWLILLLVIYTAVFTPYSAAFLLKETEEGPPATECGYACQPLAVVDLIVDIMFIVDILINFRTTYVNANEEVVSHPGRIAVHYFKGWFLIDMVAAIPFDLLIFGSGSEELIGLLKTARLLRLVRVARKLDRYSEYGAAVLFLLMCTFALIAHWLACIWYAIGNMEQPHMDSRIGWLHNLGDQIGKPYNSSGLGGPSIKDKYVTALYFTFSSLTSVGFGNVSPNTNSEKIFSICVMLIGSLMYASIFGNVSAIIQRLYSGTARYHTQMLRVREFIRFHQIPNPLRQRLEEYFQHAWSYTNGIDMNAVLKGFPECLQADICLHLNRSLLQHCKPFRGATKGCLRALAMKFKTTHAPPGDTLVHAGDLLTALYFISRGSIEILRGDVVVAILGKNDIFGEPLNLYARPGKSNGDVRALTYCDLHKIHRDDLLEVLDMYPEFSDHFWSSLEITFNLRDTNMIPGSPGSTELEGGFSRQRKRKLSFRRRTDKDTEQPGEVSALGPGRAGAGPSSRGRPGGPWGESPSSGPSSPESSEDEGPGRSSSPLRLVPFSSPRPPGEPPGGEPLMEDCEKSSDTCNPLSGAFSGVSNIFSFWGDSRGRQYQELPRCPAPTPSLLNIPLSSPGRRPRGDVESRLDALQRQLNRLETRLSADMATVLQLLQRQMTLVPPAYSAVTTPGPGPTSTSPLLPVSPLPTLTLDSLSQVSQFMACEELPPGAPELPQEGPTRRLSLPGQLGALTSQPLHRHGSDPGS

[6] = Reactivity analysis with N-acetyl cysteine, HPLC-PDA; format: physicochemical; conditions: 250 μM compound, N-acetyl cysteine 5 mM, PBS 50 mM pH 7.4, 37 °C, 2 and 12 h
Method in brief: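 Test compound (250 µM) or N-ethylmaleimide (250 µM) was incubated with or without N-acetylcysteine (5 mM) in 50 mM PBS, pH 7.4, at 37 °C. Aliquots were taken at 2 and 12 h and analysed by HPLC-PDA. Peak areas at each analyte's UV λmax gave the relative abundance of remaining starting material.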

[7] = test system: PC12 cells; assay: NO production as NO2− in the primary assay; format: cell-based
[8] = test system: PC12 cells; assay: LC-MS/MS study of cell permeability; format: in vitro ADME; conditions: 25 μM, 24 h, control and OGD-treated PC12 cells
Method in brief: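 PC12 cells (1×10^6) were given 1.5 h OGD under argon at 37 °C, or kept without OGD on a control plate. They were then exposed to 25 µM test compound or vehicle for 24 h. Medium was collected, and cytosol was taken by lysis in HEPES/NP-40 buffer for 15 min at 0 °C and centrifuged. Samples were diluted in 2% formic acid and spiked with an analogue internal standard. Analysis was positive-ESI UPLC-MS/MS, with MRM peak areas normalised to the internal standard.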

[9] = format: in vivo; conditions: 20 mg/kg ip or po, mice
[10] = test system: CREB phosphorylation; assay: pCREB:tCREB ratio in forebrain by ELISA; format: in vivo, mice; conditions: 5a alone 20 mg/kg ip or po, 1, 2 or 12 h
[11] = target: delta opioid receptor (Homo sapiens, UniProt P41143); assay: Psychoactive Drug Screening Program binding, delta opioid receptor; conditions: PDSP
Sequence of delta opioid receptor (P41143 whole entry): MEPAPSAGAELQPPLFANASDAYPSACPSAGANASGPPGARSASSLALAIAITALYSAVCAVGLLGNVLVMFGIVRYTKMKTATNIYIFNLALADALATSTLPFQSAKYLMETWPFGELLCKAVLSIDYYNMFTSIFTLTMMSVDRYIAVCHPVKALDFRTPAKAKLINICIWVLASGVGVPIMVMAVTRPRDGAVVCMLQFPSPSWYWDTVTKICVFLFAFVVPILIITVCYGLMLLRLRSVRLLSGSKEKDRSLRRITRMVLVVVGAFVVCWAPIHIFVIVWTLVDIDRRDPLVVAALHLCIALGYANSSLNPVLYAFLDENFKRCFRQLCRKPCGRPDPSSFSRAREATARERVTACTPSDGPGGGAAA

[12] = test system: benzodiazepine (BZP) rat brain site; assay: Psychoactive Drug Screening Program binding, benzodiazepine; conditions: PDSP
[13] = test system: male C57BL/6 mice; assay: Step-through passive avoidance; format: in vivo; conditions: scopolamine 1 mg/kg ip 30 min prior to training alone (negative control); vehicle-treated 270 ± 29 s; mean ± SEM

## CC1CCN(Cc2no[n+]([O-])c2-c2ccc(F)cc2)CC1 [Furoxan 5a, 3-(4-Fluorophenyl)-4-((4-methylpiperidin-1-yl)methyl)-1,2,5-oxadiaozle 2-Oxide]
[1]
  neuroprotection (in words): noticeable neuroprotective activity
[2]
  toxicity at the highest concentration tested: no toxicity was observed
[3]
  neuroprotective effects on co-incubation with ODQ: completely blocked
[4]
  interference with radioligand binding, receptor panel: does not interfere with binding of any radioligands for all receptors screened
[5]
  hERG binding: No hERG binding was observed
[6]
  reactivity with excess thiol: negligible reactivity
[7]
  NO production in the form of NO2−: negligible NO production
[8]
  distribution between media (supernatant) and cytosol: found in greatest amounts in the cytosol
[9]
  presence in forebrain and plasma after 12 h: detectable levels after 12 h
[10]
  effect on pCREB (pCREB:tCREB ratio), forebrain: no effect on pCREB was observed

## CC1CCN(Cc2no[n+]([O-])c2-c2ccc(Br)cc2)CC1 [Furoxan 5c, 3-(4-Bromophenyl)-4-((4-methylpiperdin-1-yl)methyl)-1,2,5-oxadiazole 2-Oxide]
[1]
  neuroprotection (in words): noticeable neuroprotective activity

## CC1CCN(Cc2no[n+]([O-])c2-c2ccc(OC(F)F)cc2)CC1 [Furoxan 5d, 3-(4-(Difluoromethoxy)phenyl)-4-((4-methylpiperidin-1-yl)-methyl)-1,2,5-oxadiazole 2-Oxide]
[1]
  neuroprotection (in words): noticeable neuroprotective activity

## [2H]C1([2H])CC(C)CC([2H])([2H])N1Cc1no[n+]([O-])c1-c1ccc(F)cc1 [Furoxan 7a, 3-(4-Fluorophenyl)-4-((4-methylpiperidin-1-yl-2,2,6,6-d4)methyl)-1,2,5-oxadiazole 2-Oxide]
[1]
  neuroprotection (in words): no neuroprotective effects
[11]
  inhibition of binding at the delta opioid receptor: significantly inhibited binding
[12]
  inhibition of binding at the benzodiazepine (BZP) rat brain site: significantly inhibited binding
[8]
  distribution between media (supernatant) and cytosol: found in greatest amounts in the cytosol

## CCN1C(=O)C=CC1=O [NEM, N-ethylmaleimide, reference compound]
[6]
  reactivity with excess thiol: complete reaction

## CN1[C@@H]2C[C@@H](OC(=O)[C@H](CO)c3ccccc3)C[C@H]1[C@@H]1O[C@@H]12 [Scopolamine]
[13]
  latency to enter the dark compartment 24 h after training: 63.5 ± 30 s
